The values below come from ChEMBL document CHEMBL4665785 (J Med Chem, 2020).

By Ki is commonly meant the dissociation constant of the complex between target and ligand, obtained from inhibition or displacement. Usually EC50 stands for the concentration that produces a half-maximal response. As a reminder, the inhibition is the percentage by which the read-out fell short of the control.

The source made the active and inactive calls. No cut-off for these calls is given here.

Data set [1] addresses T1, Cathepsin S (Homo sapiens, UniProt P25774). Put plainly: Inhibition of recombinant human Cathepsin S expressed in baculovirus infected insect cells using Z-VVR-AMC as substrate preincubated for 15 mins followed by substrate addition and measured after 10 mins by fluorescence assay.
Data set [2] can be described thus: Permeability across apical to basal side in human Caco-2 cells at 1 uM measured up to 120 min by LC-MS analysis. Type of data set: ADME, cell-based. To be noted: time <= 120, dose 1 µM, read-out: permeability. On the technique in general: Passage across Caco-2 layers is used to estimate intestinal permeability.
In data set [3] the target is T1, Cathepsin S. Kind of data set: Inhibition of Cathepsin S in human Raji cells assessed as increase in Lip10 accumulation after 24 hrs by SDS-PAGE analysis. Type of data set: cell-based. The method in brief: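 Human Raji cells, an antigen-presenting B-lymphocyte line, used for the target-engagement read-out. Inhibition is scored as intracellular accumulation of the CatS substrate Lip10, the invariant-chain-derived propeptide.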

The species named for data set [4] is Homo sapiens. Put plainly: Selectivity ratio of inhibition of recombinant human Cathepsin K to inhibition of recombinant human Cathepsin S.
Data set [5] is filed under the species Homo sapiens. Put plainly: Selectivity ratio of inhibition of human liver Cathepsin L to inhibition of recombinant human Cathepsin S.
For data set [6], the species on record is Homo sapiens. Put plainly: Selectivity ratio of inhibition of human liver Cathepsin B to inhibition of recombinant human Cathepsin S.
The target in data set [7] is Procathepsin L (Homo sapiens) (UniProt P07711). Put plainly: Inhibition of human liver Cathepsin L using Z-VVR-AMC as substrate at 10 uM preincubated for 15 mins followed by substrate addition and measured after 10 mins by fluorescence assay relative to control. To be noted: time 25.0 min.
Sequence of Procathepsin L (Homo sapiens) (P07711 114-333 limits assumed): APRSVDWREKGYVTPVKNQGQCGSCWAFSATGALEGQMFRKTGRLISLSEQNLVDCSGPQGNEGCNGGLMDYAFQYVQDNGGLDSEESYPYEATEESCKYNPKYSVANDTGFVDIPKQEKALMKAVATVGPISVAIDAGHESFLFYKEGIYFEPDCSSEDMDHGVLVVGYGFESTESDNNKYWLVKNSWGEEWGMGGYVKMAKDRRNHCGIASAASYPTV
For data set [8], the target named is T2, Cathepsin K (Homo sapiens) (UniProt P43235).
T2 sequence (whole entry): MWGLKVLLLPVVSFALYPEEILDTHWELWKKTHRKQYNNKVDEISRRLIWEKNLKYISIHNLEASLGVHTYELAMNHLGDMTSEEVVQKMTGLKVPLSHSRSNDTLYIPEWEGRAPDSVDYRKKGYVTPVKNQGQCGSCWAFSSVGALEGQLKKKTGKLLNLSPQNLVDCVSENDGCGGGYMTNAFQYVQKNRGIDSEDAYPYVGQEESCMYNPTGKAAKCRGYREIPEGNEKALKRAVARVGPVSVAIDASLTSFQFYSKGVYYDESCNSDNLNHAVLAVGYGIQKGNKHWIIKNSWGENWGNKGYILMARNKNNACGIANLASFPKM
Put plainly: Inhibition of recombinant human Cathepsin K expressed in baculovirus infected insect cells using Z-FR-AMC as substrate at 10 uM preincubated for 15 mins followed by substrate addition and measured after 10 mins by fluorescence assay relative to control. The settings on record: time 25.0 min.

Data set [9] addresses Cathepsin B (Homo sapiens) (UniProt P07858). Put plainly: Inhibition of human liver Cathepsin B using Z-VVR-AMC as substrate at 10 uM preincubated for 15 mins followed by substrate addition and measured after 10 mins by fluorescence assay relative to control. The settings on record: time 25.0 min.
The target of data set [10] is T2, Cathepsin K (Homo sapiens). Put plainly: Inhibition of recombinant human Cathepsin K expressed in baculovirus infected insect cells using Z-FR-AMC as substrate up to 100 uM preincubated for 15 mins followed by substrate addition and measured after 10 mins by fluorescence assay relative to control. To be noted: time 25.0 min.

T1 sequence (P25774 whole entry): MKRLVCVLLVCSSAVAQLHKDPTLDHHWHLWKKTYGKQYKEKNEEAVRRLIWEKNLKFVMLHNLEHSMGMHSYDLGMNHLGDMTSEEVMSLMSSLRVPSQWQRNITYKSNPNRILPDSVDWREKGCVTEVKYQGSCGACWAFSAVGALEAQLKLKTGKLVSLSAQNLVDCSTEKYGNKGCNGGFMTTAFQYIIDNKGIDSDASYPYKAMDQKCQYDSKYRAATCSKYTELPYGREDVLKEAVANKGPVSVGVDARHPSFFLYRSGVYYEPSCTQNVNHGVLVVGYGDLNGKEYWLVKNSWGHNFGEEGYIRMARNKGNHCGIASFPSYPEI

Take `N#CC1(NC(=O)CCS(=O)(=O)N2CCN(c3ccccn3)CC2)CC1`: the Ki at Cathepsin S [1] is 0.8 µM.
In the case of `N#CC1(NC(=O)[C@H](CS(=O)(=O)N2CCN(c3ccccn3)CC2)Nc2cccnc2)CC1`, the Papp A→B at 2 h, 1 µM in data set [2] turned out to be 3.3 nm/s. In addition, at Cathepsin S [1], the Ki was found to be 0.00025 µM.
As to `N#CC1(NC(=O)[C@H](CS(=O)(=O)C[C@H]2CCC(=O)N2)N[C@@H](c2ccc(F)cc2)C(F)(F)F)CC1`, the inhibition constant (Ki) on Cathepsin S [1] is at most 0.1 µM.
As to `N#CC1(NC(=O)[C@H](CS(=O)(=O)N2CCN(c3ccccn3)CC2)NC(=O)Cc2cccs2)CC1`, the Papp A→B at 2 h, 1 µM in data set [2] worked out at 4 nm/s. Moreover, at Cathepsin S [3], the concentration giving a half-maximal response (EC50) came to 1.1 µM. At Cathepsin S [1], the inhibition constant Ki is 0.0002 µM.
Take `Cc1cc(CC(=O)N[C@@H](CS(=O)(=O)N2CCN(c3ccccn3)CC2)C(=O)NC2(C#N)CC2)on1`: the Selectivity ratio in the data set filed under Homo sapiens [4], in the data set listed under Homo sapiens [5] and in the data set listed under Homo sapiens [6] was above 30000 each time. The inhibition in data set [7] was below 26%; in data set [8] it was below 16%; in data set [9] it was below 8%. Besides, at Cathepsin S [1], the Ki came out at 0.000345 µM.
Turning to `CNC(=O)CCS(=O)(=O)N1CCN(c2ccc3nncn3n2)CC1`, the inhibition result in data set [10] is “inactive”. The inhibition constant Ki at Cathepsin S [1] worked out at 0.7 µM.
As for `N#CC1(NC(=O)[C@@H](Cc2ccccc2)CS(=O)(=O)N2CCN(c3ccccn3)CC2)CC1`, the Ki at Cathepsin S [1] stood at 0.29 µM.
